This is an account of results in PMC6262783 (International Journal for Parasitology: Drugs and Drug …, 2018).

In general, IC50 refers to the midpoint of a concentration-inhibition curve. Broadly, the kinetic solubility is the concentration staying in solution when a stock, usually in DMSO, is diluted into the medium. What is called half-life is the time needed for the level to fall by half in the phase considered. High values mean slow decline, low ones rapid decline. As a reminder, the microsomal CLint is the capacity of the preparation to metabolise the compound, expressed as a volume cleared per time. Low readings indicate slow turnover, high ones rapid turnover.

Entries after “also recorded” stand apart in the source; their conditions may differ.

One data set relates to T. gondii. As to conditions: ref Sanford et al., 2018; cited from earlier work.
A further data set relates to ME49 strain T. gondii. The data set is described as follows: In vivo survivorship challenge in murine model. Also noted: species or system Toxoplasma gondii. In a few lines: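 Female Swiss Webster mice, 2 months old, were infected intraperitoneally with 5000 ME49 tachyzoites. Dosing started simultaneously: test compound 5 mg/kg (n = 10), pyrimethamine 5 mg/kg (n = 20) or solvent (n = 24), IP once daily for 10 days. Vehicle was 5% DMSO, 47.5% propylene glycol, 47.5% Kollisolv. Mice were weighed daily; survival was followed over 40 d by Kaplan-Meier.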

A further data set deals with PRU T. gondii. The data set is described as follows: T. gondii growth inhibition in vitro screen, PRU-dTom strain. The class given is cell-based, Toxoplasma gondii. To be noted: for IC50: Toxoplasma gondii, 120 h, read-out: PRU T. gondii IC50; for activity against PRU T. gondii (in words): PRU strain. In a few lines:
(§1)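 HFF (~20,000/well) were grown to confluence, then infected with dTomato-expressing tachyzoites: RH 2000/well for 24 h, or PRU 8000/well for 48 h, at 37 °C. Medium was replaced and test compound in DMSO added at 0–100 µM in duplicate, with pyrimethamine as positive control. Fluorescence (ex 530/25, em 590/25) was read over 5 days; IC50 was the concentration halving RFU at day 5.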

The test system of data set [1] is human embryonic kidney cells (HEK-293). The data set is described as follows: Mammalian cell cytotoxicity screen. Type of data set: cell-based. To be noted: HEK293, 24 h, read-out: HEK293 IC50. A digest of the protocol:
(§2)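 HEK-293 and HC-04 were kept in DMEM with 10% heat-inactivated bovine serum, 2 mM L-glutamine, penicillin/streptomycin and gentamicin (no Medium 199), at 36.5 °C with 5% CO2. Cells (~20,000/well) were grown to confluence, then treated with 0–100 µM test compound for 24 h in duplicate. Alamar Blue (0.5 mM resazurin, 4 h, 37 °C) was read at ex 530/25, em 590/25; viability was relative to untreated cells (100%).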

Data set [2] deals with murine macrophages (NR-9456). The data set is described as follows: Mammalian cell cytotoxicity screen. To be noted: Mus musculus, Macrophage, 24 h, read-out: NR-9456 IC50. The class given is cell-based. In a few lines:
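Murine macrophages NR-9456 were maintained with added 1 mM sodium pyruvate and plated at ~20,000/well to confluence. They were exposed to 0–100 µM test compound for 24 h in duplicate. Resazurin (0.5 mM) was added for 4 h at 37 °C with 5% CO2, and fluorescence was read at ex 530/25, em 590/25. Viability was normalised to no-compound wells (100%).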

In data set [3] the test system is human foreskin fibroblasts (HFF). The data set is described as follows: Mammalian cell cytotoxicity screen. The class given is cell-based. To be noted: Fibroblast, 24 h, read-out: HFF IC50. A digest of the protocol: (§3)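 HFF and U-20S were kept in DMEM with 10% heat-inactivated bovine serum, 2 mM L-glutamine, penicillin/streptomycin, 10% Medium 199 and gentamicin, at 36.5 °C with 5% CO2. Confluent cells (~20,000/well plated) were treated with 0–100 µM test compound for 24 h in duplicate. Alamar Blue (0.5 mM resazurin, 4 h, 37 °C) was read at ex 530/25, em 590/25; untreated cells defined 100% viability.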

Data set [4] has as its system Salmonella typhimurium (TA100 strain). As to the kind of experiment: Bacterial reverse mutation assay. To be noted: 0.75 μM (ca. 3x average T. gondii IC50). The class given is cell-based.
A short description of data set [5]: Kinetic aqueous solubility by nephelometry. Type of data set: physicochemical. As to conditions: PBS pH 6.5, pH 6.5, aqueous buffer, kinetic from dmso stock. A digest of the protocol: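 Kinetic solubility was determined by nephelometry after 30 min at room temperature. A solubility range was reported.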
Data set [6] concerns human osteosarcoma cells (U-20S). As to the kind of experiment: Mammalian cell cytotoxicity screen. To be noted: U2OS, 24 h, read-out: U2OS IC50. Type of data set: cell-based. A digest of the protocol: as §3
In data set [7] the test system is RH-dTom tachyzoites in pre-treated HFF cells. The data set is described as follows: Host cell. The class given is cell-based, Toxoplasma gondii. A digest of the protocol:
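HFF were grown to confluence in 96-well plates and exposed to 10 µM test compound for 24 h at 37 °C, in triplicate. Cells were washed twice with D10 medium, then infected with RH-dTom tachyzoites. Parasite growth was followed by fluorescence for 5 days post-infection and expressed relative to control.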

Data set [8] has as its system human liver cells (HC-04). As to the kind of experiment: Mammalian cell cytotoxicity screen. As to conditions: HC04, 24 h, read-out: HCO4 IC50. Type of data set: cell-based. In a few lines: as §2
A short description of data set [9]: Metabolic stability in human liver microsomes. Type of data set: in vitro ADME. A digest of the protocol: (§4)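 Test compound (1 µM) was incubated with human or mouse liver microsomes (0.4 mg/mL protein) at 37 °C. Reactions were started with an NADPH-regenerating system and quenched at 2, 30 and 60 min. Remaining compound was quantified by LCMS to derive half-life, in vitro intrinsic clearance and predicted hepatic extraction ratio.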
For orientation: Microsomes from liver hold many membrane-bound enzymes, among them those of drug oxidation.

Data set [10] in a line: Metabolic stability in mouse liver microsomes. The class given is in vitro ADME. In a few lines: as §4
The subject of the next data set is RH T. gondii. As to the kind of experiment: T. gondii growth inhibition in vitro screen, RH-dTom strain. Type of data set: cell-based, Toxoplasma gondii. To be noted: for activity against RH T. gondii (in words): primary screen. In a few lines:
as §1

A further data set deals with RH-dTom tachyzoites. The data set is described as follows: Extracellular parasite pre-treatment assay. Type of data set: cell-based. As to conditions: Toxoplasma gondii, read-out: parasite growth, % of control. A digest of the protocol: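 RH-dTom tachyzoites were isolated from culture and resuspended in D10 medium at 10e6/mL. They were exposed to 10 µM test compound for 4 h, then centrifuged and washed twice. Confluent HFF in 96-well plates were infected with 2000 treated tachyzoites per well. Parasite growth was read by fluorescence at 5 days post-infection and expressed relative to control.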

Another data set addresses human albumin (Homo sapiens, UniProt P02768). As to the kind of experiment: Chromatography-based protein binding. Type of data set: in vitro ADME. As to conditions: estimated by chromatographic method, human albumin column. A digest of the protocol:
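Plasma protein binding was estimated chromatographically on a human albumin column. Retention was correlated against a standard series of compounds with known cPPB values.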

human albumin, sequence (P02768 25-609): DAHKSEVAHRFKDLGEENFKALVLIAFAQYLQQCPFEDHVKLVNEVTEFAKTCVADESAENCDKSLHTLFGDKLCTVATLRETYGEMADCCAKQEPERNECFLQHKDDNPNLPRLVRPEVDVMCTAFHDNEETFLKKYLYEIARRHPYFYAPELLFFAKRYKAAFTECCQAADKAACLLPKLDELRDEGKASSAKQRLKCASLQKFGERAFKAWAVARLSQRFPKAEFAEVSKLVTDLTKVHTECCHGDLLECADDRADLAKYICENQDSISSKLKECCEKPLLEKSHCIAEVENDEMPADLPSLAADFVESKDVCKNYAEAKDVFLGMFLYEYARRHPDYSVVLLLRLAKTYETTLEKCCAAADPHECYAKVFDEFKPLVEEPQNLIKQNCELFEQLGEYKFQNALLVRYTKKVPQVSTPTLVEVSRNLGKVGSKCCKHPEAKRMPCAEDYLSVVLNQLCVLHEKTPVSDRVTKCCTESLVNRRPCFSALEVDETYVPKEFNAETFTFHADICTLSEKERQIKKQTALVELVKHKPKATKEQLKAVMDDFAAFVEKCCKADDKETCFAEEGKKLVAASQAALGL

As for `NNC(=O)c1ccncc1` [isoniazid], the “activity against T. gondii in vitro (in words)” value with T. gondii is “inactive”.

In the case of `CC(C)(C)C1=CC(=NNc2ccc([N+](=O)[O-])cc2[N+](=O)[O-])C=C(C(C)(C)C)C1=O` [KGW59, 2,6-di-tert-butyl-4-(2-(2,4-dinitrophenyl)hydrazineylidene)cyclohexa-2,5-dien-1-one], in the data set on ME49 strain T. gondii, the “survivorship (in words)” value is “significantly increased survivorship”. In addition, the IC50 in the data set with PRU T. gondii is 1400 nM; in [1] it was greater than 100 µM; in data set [2], greater than 100 µM; in data set [3] it was greater than 100 µM; in data set [6], greater than 100 µM; in data set [8] it was greater than 100 µM. Besides, the “Ames Assay” value in [4] is recorded as “neither compound was mutagenic; also recorded: Negative”. In addition, the kinetic solubility at 30 min in data set [5] was less than 1.6 µg/mL. In data set [7] (Toxoplasma gondii, HFF, read-out: parasite growth, % of control), the activity at 10 µM is 30.2%. Further, the “Predicted EH” value in data set [9] is 0.38; in data set [10] it was 0.50. Moreover, the half-life at 1 μM in data set [9] turned out to be 111 min; in data set [10] it was 37 min. For the same compound, the microsomal CLint at 1 μM in data set [9] came out at 16 µL/min/mg; in [10], 46 µL/min/mg.

`CC(C)(C)C1=CC(=NNC(=O)c2cccnc2)C=C(C(C)(C)C)C1=O` [KGW65, N'-(3,5-di-tert-butyl-4-oxocyclohexa-2,5-dien-1-ylidene)nicotinohydrazide]: the “activity against PRU T. gondii (in words)” value in the data set on PRU T. gondii was “completely inactive”.

Turning to `CCOc1ccc(C(=O)NN=C2C=C(C(C)(C)C)C(=O)C(C(C)(C)C)=C2)cc1` [KGW64, N'-(3,5-di-tert-butyl-4-oxocyclohexa-2,5-dien-1-ylidene)-4-ethoxybenzohydrazide], in the data set with PRU T. gondii, the “activity against PRU T. gondii (in words)” value is recorded as “only weakly active”.

On to `CC1(C)CC(=NNC(=O)c2ccncc2)CC(C)(C)C1=O` [KGW73, N'-(3,3,5,5-tetramethyl-4-oxocyclohexylidene)isonicotinohydrazide], for which the IC50 in data set [3] is greater than 100 µM. Besides, in the data set with RH T. gondii (RH strain), the “activity against RH T. gondii (in words)” value was “inactive”.

On to `CC(C)(C)C1=CC(=NNC(=O)c2ccc([N+](=O)[O-])cc2)C=C(C(C)(C)C)C1=O` [KGW44, N'-(3,5-di-tert-butyl-4-oxocyclohexa-2,5-dien-1-ylidene)-4-nitrobenzohydrazide], for which the IC50 in the data set on PRU T. gondii was 990 nM; in data set [1] it was greater than 100 µM; in [2], greater than 100 µM; in data set [3], greater than 100 µM; in data set [6], greater than 100 µM; in data set [8], greater than 100 µM. The activity at 10 µM with RH-dTom tachyzoites was 60.3%. In addition, in data set [4], the “Ames Assay” value is reported as “neither compound was mutagenic; also recorded: Negative”. Further, the “cPPB (% Bound)” value on human albumin is listed as 84.3 % Bound. Moreover, the kinetic solubility at 30 min in data set [5] was less than 1.6 µg/mL. The “parasite growth, % of control” value in [7] (HFF pre-treated 10 μM 24 h, washed, then infected, 5 days post-infection) is “no significant change in growth”. For the same compound, the “Predicted EH” value in data set [9] is recorded as 0.45. The half-life at 1 μM in [9] came out at 83 min; in data set [10], 9 min. The microsomal CLint at 1 μM in [9] amounted to 21 µL/min/mg; in data set [10] it was 99 µL/min/mg.

As for `CC(C)(C)C1=CC(=NNC(=O)c2c[nH]cn2)C=C(C(C)(C)C)C1=O` [KGW45, N'-(3,5-di-tert-butyl-4-oxocyclohexa-2,5-dien-1-ylidene)-1H-imidazole-4-carbohydrazide], in data set [3], the IC50 was greater than 100 µM. Moreover, the “activity against RH T. gondii (in words)” value in the data set with RH T. gondii (RH strain) is listed as “significantly weakened”.

As for `CC(C)(C)C1=CC(=NNC(=O)c2ccccc2)C=C(C(C)(C)C)C1=O` [KGW15, N'-(3,5-di-tert-butyl-4-oxocyclohexa-2,5-dien-1-ylidene)benzohydrazide], the IC50 in data set [3] was greater than 100 µM.

Turning to `CC(C)(C)C1=CC(=NNC(=O)c2ccc(C#N)cc2)C=C(C(C)(C)C)C1=O` [KGW54, 4-cyano-N'-(3,5-di-tert-butyl-4-oxocyclohexa-2,5-dien-1-ylidene)benzohydrazide], the IC50 with PRU T. gondii was 2200 nM; in data set [3], greater than 100 µM; with RH T. gondii (read-out: RH T. gondii IC50, RH-dTom tachyzoites in HFF, fluorescence, day 5), 1200 nM.

As to `CC(C)(C)C1=CC(=NNC(=O)C2CCCCC2)C=C(C(C)(C)C)C1=O` [KGW66, N'-(3,5-di-tert-butyl-4-oxocyclohexa-2,5-dien-1-ylidene)cyclohexanecarbohydrazide], the “activity against RH T. gondii (in words)” value in the data set on RH T. gondii (RH strain) is given as “abolished activity”.

Turning to `CC(C)(C)C1=CC(=NNC(=O)c2ccc(O)cc2)C=C(C(C)(C)C)C1=O` [KGW43, N'-(3,5-di-tert-butyl-4-oxocyclohexa-2,5-dien-1-ylidene)-4-hydroxybenzohydrazide], in data set [3], the IC50 is greater than 100 µM.

On to `Cc1ccc(C(=O)ON=C2C=C(C(C)(C)C)C(=O)C(C(C)(C)C)=C2)cc1` [KGW72, 2,6-di-tert-butyl-4-(((4-methylbenzoyl)oxy)imino)cyclohexa-2,5-dien-1-one], for which, in [3], the IC50 is greater than 100 µM. Further, in the data set with RH T. gondii (RH strain), the “reduction of potency relative to KG8” value worked out at 6 fold.

As for `Cc1ccc(C(=O)NN=C2C=C(C(C)(C)C)C(=O)C(C(C)(C)C)=C2)cc1` [KGW42, N'-(3,5-di-tert-butyl-4-oxocyclohexa-2,5-dien-1-ylidene)-4-methylbenzohydrazide], the IC50 in data set [3] was greater than 100 µM.
